The source of these data is PubChem BioAssay AID573 (SRMLSC, 2007).

The whole screen tested about 65,000 compounds, of which about 1,400 (2.2%) were called active.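 The calls were made as follows: active = growth inhibition at or above a cutoff equal to the mean over every tested compound plus 3 SD (cut at about 60% in these data); inactive = the rest.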 The sample as a whole holds a higher share of actives than the screen did.

The nature of the test: E. coli ΔtolC antibacterial growth inhibition – strain BW25113 ΔtolC::kan, 384-well, primary screen (AID 573).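 Also: growth measured after 20 h incubation at 37 °C.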 Conditions: E. coli BW25113 tolC mutant growth, OD615; active compounds read high; screened at 10 µM (by protocol). The method, boiled down:
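signal = optical density read at 615 nm | test system = E. coli ΔtolC::kan strain BW25113 | timing = 20 h compound exposure of bacteria at 37 °C | buffer or medium = LB medium plus 50 µg/mL kanamycin | compound dosing = 10 µM final, single dose | evaluation = % inhibition of E. coli growth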
With `CC1CCCCN1S(=O)(=O)c1ccc(C(=O)Nc2nnc(-c3cccs3)o2)cc1` (configuration not stated), the growth inhibition was 99.1% (active).
In the case of `CCOc1ccc(C(C)C)cc1S(=O)(=O)n1nc(C)cc1C`, the growth inhibition was 24.3% (inactive).
Turning to `CS(=O)(=O)N(Cc1nc2sc3c(c2c(=O)[nH]1)CCCC3)C1CCCCC1`, the growth inhibition is 83.8% (active).
On to `c1nnc2c3c4c(sc3ncn12)CCC4`, for which the growth inhibition is -4.55% (inactive).
On to `Cc1noc(C)c1S(=O)(=O)N(CC(=O)NCc1ccc(Cl)cc1)c1ccc2c(c1)OCO2`, for which the growth inhibition is -5.56% (inactive).
As to `CCCn1c(=NC(C)=O)c(C(=O)OCC)cc2c(=O)n3ccccc3nc21`, the growth inhibition was -3.58% (inactive).
`CCOC(=O)c1c(C)[nH]c(C)c1C(=O)CSc1nc(N)cc(N)n1`: the growth inhibition was -1.68% (inactive).
As for `O=C(O)c1ccc(NS(=O)(=O)c2cccc3nsnc23)cc1`, the growth inhibition is -25% (inactive).
On to `Cc1ccc(OCc2nc(C#N)c(N3CCCC3)o2)cc1`, for which the growth inhibition was 5.67% (inactive).
Consider `COc1ccccc1-c1c(C)nn2c(C)c(C(C)=O)cnc12`, for which the growth inhibition is 15.8% (inactive).
As to `CCOC(=O)c1nnn(-c2nonc2OC)c1-c1ccccc1`, the growth inhibition was 8.09% (inactive).
Under `COc1ccc(C2=NOC(C(=O)NCc3ccco3)C2)cc1OC` (configuration not stated) stands -12.4% (inactive); under `CC(C)COC(=O)C1C2C=CC3(CN(C(C)c4ccc(Br)cc4)C(=O)C13)O2` (configuration not stated), -3.74% (inactive).
Under `CCCC(=O)NC(C)C(c1cccs1)N1CCN(c2ccccc2)CC1` (configuration not stated) stands 1.14% (inactive); under `O=C(CCCN1C(=O)CSc2ncccc21)N1CCN(c2cccc(C(F)(F)F)c2)CC1`, 17.9% (inactive).
Under `CCOC(=O)C1CCc2nc3ccccc3c(=O)n21` (configuration not stated) stands -18.7% (inactive).
As to `CCCc1cc(=O)[nH]c(SCc2ccc(C#N)cc2)n1`, the growth inhibition was 14.9% (inactive).
Under `Cc1cccc2nc(CNc3ccc(F)cc3)cn12` stands 4.83% (inactive); under `O=C(NCc1ccco1)c1cc2sccc2n1Cc1ccc(F)cc1`, 56.9% (inactive); under `Cc1cc(C)c(C#N)c(SCc2ccc3c(c2)OCO3)n1`, 62.3% (active).
Consider `CCOC(=O)c1c(CN2CCOCC2)n(-c2ccccc2)c2ccc(O)cc12`, for which the growth inhibition was 65.2% (active).
On to `Cc1ccc(C)c(S(=O)(=O)N2CC(=O)Nc3ccccc32)c1`, for which the growth inhibition was 17.8% (inactive).
Turning to `CCCSc1nc2c(c(=O)[nH]c(=O)n2C)n1CCc1ccccc1`, the growth inhibition is 5.24% (inactive).
For `O=C1CCCC2=C1C(c1cccs1)n1nc(SCc3ccccc3)nc1N2` (configuration not stated), the growth inhibition is 87.2% (active).
For the molecule `Cc1ccc(C)c(S(=O)(=O)n2cnc3ccccc32)c1`, the growth inhibition is 7.6% (inactive).
`COc1ccc(Nc2oc(-c3ccccc3Cl)nc2C#N)cc1`: the growth inhibition was 9.32% (inactive).
For `CCS(=O)(=O)n1nc(-c2ccccc2)nc1SCc1ccccc1`, the growth inhibition was 62.5% (active).
`Cc1ccc2c(c1)c1ncnc(N3CCc4ccccc4C3)c1n2C`: the growth inhibition was 21.5% (inactive).
With `CCOCC(=O)Nc1sc2c(c1C(=O)OCC)CCCC2`, the growth inhibition is 42.8% (inactive).
As for `CCOc1ccccc1Oc1cn[nH]c1-c1ccc(OC)cc1O`, the growth inhibition is 98.2% (active).
On to `COc1ccc(CCNC(=O)c2cc3sccc3n2C)cc1OC`, for which the growth inhibition is 7.67% (inactive).
Regarding `Cc1nnc(SCC(=O)NCCOc2ccc(Cl)cc2)n1-c1ccccc1`, the growth inhibition is -1.57% (inactive).
Under `COc1ccc(-c2csc(N3CCN(Cc4ccc5c(c4)OCO5)CC3)n2)cc1` stands 5.4% (inactive).
Under `c1ccc(CSc2nnc(-c3ccco3)c(-c3ccco3)n2)cc1` stands 72.5% (active); under `COC(=O)c1ccc(NC(=O)CSc2nnc(CNc3ccc(OC)cc3)n2C)cc1`, 3.76% (inactive).
Regarding `COc1cccc(NC(=O)C2CCCN2C(=O)OCc2ccccc2)c1` (configuration not stated), the growth inhibition was -9.18% (inactive).
Under `CCc1nnc(NC(=O)C2CCCN2S(=O)(=O)c2ccccc2)s1` (configuration not stated) stands 3.73% (inactive); under `COC(=O)c1cc(C(=O)CSc2nc(C)cc(C)n2)ccc1O`, 68% (active); under `CCc1nnc(NC(=O)c2ccc(S(=O)(=O)NC3CCCCC3)cc2)s1`, 18.5% (inactive).
With `O=c1oc2c(CN3CCCCC3)c(O)ccc2c2c1CCCCC2`, the growth inhibition is 2.35% (inactive).
For the molecule `CCOc1cc(C)c(Cl)cc1S(=O)(=O)n1nnc2ccccc21`, the growth inhibition is 63.4% (active).
Under `CCn1cc(C(=O)NCc2ccc3c(c2)OCO3)c2cc(OC)c(OC)cc2c1=O` stands -12.7% (inactive); under `CS(=O)(=O)N(CC(=O)N1CCN(c2cccc(Cl)c2)CC1)c1ccccc1`, 1.41% (inactive); under `O=C(Cn1nnc(-c2ccc3c(c2)OCO3)n1)NCc1ccco1`, 7.12% (inactive).
As to `Cn1c(=O)[nH]c(=O)c2c1nc(NCCCn1ccnc1)n2Cc1cccc(Br)c1`, the growth inhibition was -18.6% (inactive).
Under `COc1ccc(OC)c(CNC(=O)C2CCCN(c3nc4ccccc4o3)C2)c1` (configuration not stated) stands 1.68% (inactive); under `CCCCCCn1c(CN2CCCC(C)C2)nc2c1c(=O)n(C)c(=O)n2C` (configuration not stated), 60.7% (active).
For `COc1ccc(CCN(C)CCN2C(=O)c3ccccc3C2=O)cc1OC`, the growth inhibition is -13.3% (inactive).
`COc1ccc(-c2nnc(SC(=O)N3c4ccccc4Sc4ccccc43)o2)cc1`: the growth inhibition is 0.32% (inactive).
As for `CCOC(=O)c1[nH]c2ccc(OC)cc2c1NC(=O)N1CCOCC1`, the growth inhibition is -1.42% (inactive).
Turning to `CCOC(=O)C1Cn2c(nc3c(c2=O)C(C)(CC)Cc2ccccc2-3)S1` (configuration not stated), the growth inhibition was 67.9% (active).
Under `CCN(CC(=O)NC(C)C)C(=O)CCNC(=O)c1ccc(Cl)cc1` stands -4.01% (inactive).
For `Cc1cnc(NC(=O)CSc2nnc(-c3ccccc3)n2Cc2ccccc2)s1`, the growth inhibition is 1% (inactive).
As to `COc1ccc(-c2n[nH]c(C)c2-c2ccc(OC)c(OC)c2)c(O)c1`, the growth inhibition is 38.4% (inactive).
Consider `Cn1c(=O)c2c(nc(SCCNS(=O)(=O)c3ccccc3)n2C)n(C)c1=O`, for which the growth inhibition is 0.89% (inactive).
Turning to `Cc1cc(Nc2ccccc2)n(C(=O)c2ccc(N)cc2)n1`, the growth inhibition is 25.2% (inactive).
As to `Cc1cc(C)c(C#N)c(SCc2ccccc2C(=O)O)n1`, the growth inhibition was 8.75% (inactive).
Under `CC1CCCN(c2ccc(C(=O)NCCc3ccccc3)cn2)C1` (configuration not stated) stands 61.4% (active); under `C[C@H](NC(=O)OC(C)(C)C)c1nnc(SCC(=O)Nc2ccc(Br)cc2)o1`, 15.3% (inactive); under `CCCc1cc(=O)n2[nH]c(SCc3ccccc3)nc2n1`, 11.2% (inactive).
For the molecule `CC(C)Cn1c(N)c(C(=O)NCc2cccs2)c2nc3ccccc3nc21`, the growth inhibition was 79.5% (active).
On to `COCCNC(=O)c1ccccc1-c1nc(-c2ccccc2Cl)no1`, for which the growth inhibition is 1.03% (inactive).
